The target of assay [1] is Kappa-type opioid receptor (Cavia porcellus, UniProt P41144). Nature of the assay: Compound was evaluated for the binding affinity to opioid receptor kappa using [3H]-EK as radioligand in guinea pig brain membrane. In short, it runs like this: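 Radioligand displacement in guinea pig brain membranes, modified from an earlier published method. [3H]EK was used with 1 μM DAMGO present to block μ sites.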

The target in assay [2] is Mu-type opioid receptor (Cavia porcellus, UniProt P97266). Nature of the assay: Compound was evaluated for the binding affinity to Opioid receptor mu using [3H]DAMGO as radioligand in guinea pig brain membrane.
The nature of assay [3]: Compound was evaluated for the binding affinity to opioid receptor delta.

Sequence of Mu-type opioid receptor (P97266 whole entry): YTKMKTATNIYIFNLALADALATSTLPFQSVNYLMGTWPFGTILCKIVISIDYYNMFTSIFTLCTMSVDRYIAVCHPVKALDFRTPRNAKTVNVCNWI
Sequence of Kappa-type opioid receptor (P41144 whole entry): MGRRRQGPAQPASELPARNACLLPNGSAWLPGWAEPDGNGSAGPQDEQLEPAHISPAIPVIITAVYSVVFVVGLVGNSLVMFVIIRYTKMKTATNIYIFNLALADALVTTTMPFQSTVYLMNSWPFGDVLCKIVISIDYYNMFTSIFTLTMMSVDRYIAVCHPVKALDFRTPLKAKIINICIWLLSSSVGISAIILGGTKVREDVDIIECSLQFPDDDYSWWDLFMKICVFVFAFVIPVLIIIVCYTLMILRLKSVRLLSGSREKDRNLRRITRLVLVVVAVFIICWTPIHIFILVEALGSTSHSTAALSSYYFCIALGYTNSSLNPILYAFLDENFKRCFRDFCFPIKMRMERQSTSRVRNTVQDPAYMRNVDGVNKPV

The term Ki denotes a dissociation constant, usually derived from enzyme kinetics or from competition with a known ligand. With `Cn1c2c(c3c1[C@@H]1Oc4c(O)ccc5c4[C@@]14CCN(CC1CC1)[C@H](C5)[C@]4(O)C3)CCCC2`, the Ki in assay [1] was 203 nM; in assay [2], 16.8 nM. In assay [3], `Oc1ccc2c3c1O[C@H]1C(c4c[nH]c5ccccc45)=CC[C@@]4(O)C(C2)N(CC2CC2)CC[C@]314` [4-cyclopropylmethyl-14-(1H-3-indolyl)-(1S,13S,17S)-12-oxa-4-azapentacyclo[9.6.1.01,13.05,17.07,18]octadeca-7(18),8,10,14-tetraene-10,17-diol] returned a Ki of 0.99 nM. With `Oc1ccc2c3c1O[C@H]1C(c4ccccc4)=CC[C@@]4(O)[C@@H](C2)N(CC2CC2)CC[C@]314`, the Ki is 0.01 nM in assay [1] and 0.005 nM in assay [2].

As for `Oc1ccc2c3c1O[C@H]1c4nc5ccccc5nc4C[C@@]4(O)[C@@H](C2)N(CC2CC2)CC[C@]314`, the values for the Ki in assay [1] and in assay [2] were 191 nM and 7.3 nM, respectively. On to `Oc1ccc2c3c1O[C@H]1c4oc5ccccc5c4C[C@@]4(O)[C@@H](C2)N(CC2CC2)CC[C@]314` [CAS_111555-58-9], for which the values for the inhibition constant Ki in assay [1] and in assay [2] were 154 nM and 18.8 nM, respectively.
